Screening data (PubChem BioAssay)
CHT block – human CHT choline transport inhibition. CHT-expressing cells, membrane potential dye, choline response; stronger effect = lower value. B-score at 10 µM. actives 0.86% (n = 310,000). AID 488975. Q9GZV3;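 active = B-score over 3 SD under the library average, and starting fluorescence ratio not unusually high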;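 also: choline stimulus applied at its EC90 after an EC20 pre-addition; B-score computed on integrated fluorescence ratio after choline addition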
TNAP inh hiacc – inhibitors of human TNAP at high phosphate acceptor concentration; P05186; purified TNAP, CDP-star luminescence, 1 M DEA; inhibition, % at 20 µM; actives 0.03% (n = 200,000); AID 1135;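 active = over 50% inhibition of tissue-nonspecific alkaline phosphatase at 20 µM in the single-dose screen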
ABCB6 inh MLPCN – inhibitors of human ABC transporter ABCB6; Q9NP58; K562-ABCB6 porphyrin accumulation, flow cytometry, 1 h; stronger effect = lower value; fluorescence ratio to DMSO, % at 10 µM; actives 0.19% (n = 360,000); AID 602162;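 active = fluorescence ratio to DMSO below 75%, the collection mean minus 3 SD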;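 also: signal is porphyrin accumulated inside mitochondria; lower ratio means ABCB6 inhibition with less porphyrin fluorescence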
TNAP act hiacc – increases human TNAP activity under high phosphate acceptor concentration. AID 1136. activation factor at 20 µM. P05186. purified TNAP, CDP-star luminescence, 1 M DEA, 30 min; stronger effect = higher value; 0 = EDTA background, 1 = DMSO-only activity. 200,000 tested, under 10 active;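 active = activation factor at least 2 at 20 µM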
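Measured by: Luminescent substrate turnover signal | Test system: Human TNAP | Input: TNAP 1/800 final | Dosing: 20 µM single point | Schedule: 30 min, room temperature | Controls: EDTA wells as negative control, DMSO wells as positive control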
CHT PAM – human CHT allosteric activation; B-score at 10 µM; CHT-expressing cells, membrane potential dye, choline EC20; stronger effect = higher value; LV-AA mutant CHT in HEK293 cells; actives 0.49% (n = 310,000); Q9GZV3; AID 488977;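 active = initial fluorescence not abnormally high and integrated response B-score, plate-corrected, over 3 SD above library mean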
TNAP inh noacc – blocks human TNAP activity with no phosphate acceptor present; purified TNAP, CDP-star luminescence, 30 min; inhibition, % at 20 µM; actives 0.26% (n = 200,000);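 active = tissue-nonspecific alkaline phosphatase inhibition above about 50% at 20 µM in the single-dose screen, limit read from the data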
CHT act confirm – confirmation of human choline transporter (CHT) activators | shares compounds with CHT PAM | CHT-expressing cells, membrane potential dye fluorescence (FDSS); % of choline EC20–EC90 response window; HEK293 expressing CHT LV-AA mutant; choline added at its EC20 | activation, % at 10 µM | actives 91% (n = 2,500) | AID 504833;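 active = primary screen active, with duplicate mean activation above negative control mean plus 3 SD, cut at about 11% in these data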
HEK293 MP dye – CHT activator counter-screen hit in parental HEK293 cells; shares compounds with CHT PAM; membrane potential dye fluorescence (FDSS); measured after EC20 choline addition; ratio readout change at 10 µM, hits read low; actives 62% (n = 2,500); AID 623908;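 active = duplicate-averaged ratio beyond 3 SD from buffer wells, up or down, though filed actives are nearly all decreases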
Numbers stand for hits; . = inactive; / = no result given. Hits are enriched below; roughly 1.4% of the tested compounds scored in any of these assays.

SMILES	CHT block	TNAP inh hiacc	ABCB6 inh MLPCN	TNAP act hiacc	CHT PAM	TNAP inh noacc	CHT act confirm	HEK293 MP dye
COc1cc2c(cc1OC)-c1cc(NC3CCCCC3)nc(=O)n1CC2	.	.	.	.	.	.	/	/
CC1CCN(CCCNC(=O)c2ccc(CSCc3cccc(Cl)c3)o2)CC1	.	.	.	.	8.3	.	49	-35
Cc1cc(C)nc(N2CCC(C(=O)NCc3ccco3)CC2)n1	.	.	.	.	.	.	/	/
O=[N+]([O-])c1ccc(-c2nc(-c3ccncc3)no2)cc1	.	/	.	/	.	/	26	-36
COc1ccc(F)cc1-c1cc(NC=O)c2ncc(-c3cccc(C(F)(F)F)c3)n2c1	/	/	.	/	/	/	/	/
CCOC(=O)c1c(N=CN(C)C)c2cc([N+](=O)[O-])cnc2n1C	.	/	.	/	.	/	37.9	-45.5
COc1ccc(Nc2nccc(N(C)C)c2C#N)cc1	.	.	.	.	.	.	50	-42
Cc1cc2nc(-c3ccc(F)cc3)c(Cc3cccc(Cl)c3)n2c(C)c1Br	/	/	.	/	/	/	/	/
CCCCN(C(=O)CSc1n[nH]c(-c2ccc(C)cc2)n1)c1c(N)n(CCCC)c(=O)[nH]c1=O	.	/	.	/	.	/	/	/
Cc1cccc2nc(-c3cccnc3)c(NCCC(C)C)n12	.	.	.	.	.	.	41	.
COc1ccc(-n2c(-c3ccc(Br)cc3)c[n+]3c2CCCCC3)cc1	.	.	.	.	11	.	62.5	.
COC(=O)c1ccc(OC)c(CSc2nnc(COc3cccc(C)c3)o2)c1	.	.	.	.	.	.	19	.
CSCCC(N=C(NS(=O)(=O)c1ccc(C)cc1)c1ccccc1)C(=O)O (configuration not stated)	.	/	.	/	.	/	/	/
COc1cc(NC(=O)c2ccccc2)c(OC)cc1NC(=O)Cc1ccc(C)cc1	.	/	.	/	.	/	/	/
CCCc1ccc(OCCNC(=O)CC)cc1	.	.	.	.	.	.	/	/
C=CCN1CCN(C(c2cc(OC)ccc2OC)c2nnnn2CC2CCCO2)CC1 (configuration not stated)	.	.	.	.	6.31	.	15.8	.
FC(F)(F)COc1nc(OCC(F)(F)F)nc(N2CCN(c3ccccc3)CC2)n1	.	.	.	.	7.13	.	31.3	.
CCOC(=O)c1oc2ccc(CNCCO)c(Cl)c2c1C	.	.	.	.	8.3	.	37	-29
O=C1CCC(c2ccc(-n3ccnc3)cc2)=NN1	.	/	.	/	7.3	/	23	-28
Cc1cn([C@H]2C[C@H](O)[C@@H](CCC(=O)NCCc3ccc4ccccc4c3)O2)c(=O)[nH]c1=O	/	/	.	/	/	/	/	/
FC(F)(F)c1cc(C(F)(F)F)c2ccc(N/N=C/c3ccccc3)nc2n1	.	.	.	.	.	.	/	/
Cc1cnc(C(=O)Nc2cccc3ncccc23)cn1	.	.	.	.	8	.	43	-47
Fc1ccccc1C1c2[nH]c3ccccc3c2CCN1Cc1cccn1-c1ncccn1 (configuration not stated)	.	.	.	.	.	.	/	/
Cc1nc(N(C)C2CCCCC2)c2nnn(Cc3ccc(F)cc3)c2n1	/	/	.	/	/	/	/	/
COc1ccc(C(CNC(=O)c2cccc(NS(=O)(=O)c3ccccc3)c2)N(C)C)cc1 (configuration not stated)	.	/	.	/	.	/	/	/
SMILES	CHT block	TNAP inh hiacc	ABCB6 inh MLPCN	TNAP act hiacc	CHT PAM	TNAP inh noacc	CHT act confirm	HEK293 MP dye
CCOC(=O)c1sc(NNC(=O)c2ccc(C)cc2)nc1C	.	/	.	/	.	/	/	/
O=C(NCCN1CCCC1)c1cccc(Cl)c1	.	.	.	.	.	.	/	/
O=C(Cn1nnc(-c2ccc(Cl)cc2)n1)NC1CCN(Cc2ccccc2)CC1	.	.	.	.	.	.	/	/
Cc1ccn2c(NC(=O)c3ccccc3)c(-c3ccccc3)nc2c1	.	/	.	/	.	/	30.5	-48.3
Cc1c(C)n(CC(O)CN2CCOCC2)c2ccccc12 (configuration not stated)	.	.	.	.	.	.	/	/
CCN1CCN(c2ccc(S(=O)(=O)N3CCCCC3)cc2NC(=O)Cc2ccc(OC)cc2)CC1	.	/	.	/	.	/	39	-36
CCN1/C(=C/C=C/C=C/c2sc3ccccc3[n+]2CC)Sc2ccccc21	.	.	/	.	.	.	/	/
CCCc1nc2ccc(NC(C)=O)cc2c(=O)n1Cc1cccc(Cl)c1	.	/	.	/	.	/	/	/
NC(N)=N/N=C/c1ccc2cccc(OCc3ccccc3)c2n1	.	/	.	/	6.3	/	14	.
CCN1/C(=C/C=C/C=C/C=C/c2sc3ccccc3[n+]2CC)Sc2ccccc21	.	/	.	/	9.6	/	29	-35
CC(=O)c1cc(C#N)c(NCCCN(C)C)nc1C	.	.	.	.	.	.	54	-32
COc1ccc(C)cc1Nc1c2c(nc3ccccc13)CCC2	.	/	.	/	6.84	/	35.5	-27.1
Cc1c(C(=O)N/N=C/c2cccnc2)nnn1-c1nonc1N	.	/	.	/	.	/	31	-45
CC1(C(=O)Nc2ccccc2)Cc2c(-c3ccc4c(c3)OCO4)ccnc2O1 (configuration not stated)	/	/	.	/	/	/	/	/
COCCNc1c2c(nc3ccccc13)CCC2	.	/	.	/	.	/	44.3	-39.5
O=C(COC(=O)COc1ccc(Cl)cc1)NC1CC1	/	/	.	/	/	/	/	/
Cc1cccn2c(=O)c(C=O)c(Cl)nc12	.	/	.	/	6.55	/	42.2	-31.3
Cc1ccc(OCC(=O)NC(=S)Nc2ccccn2)c(Br)c1	.	/	.	/	.	/	/	/
Cc1cc(/C=N/NC(N)=O)c(C)n1-c1ccc(F)cc1	.	.	.	.	14	.	23	.
CCc1cccc(NC(=O)c2cccc(S(=O)(=O)N3CCN(C)CC3)c2)c1	.	/	.	/	.	/	/	/
COC(=O)CCCC1=CC2=C(c3ccccc3)C(=O)C(C)(OC(=O)C3CCCC3)C(=O)C2=CN1C1CC1 (configuration not stated)	.	/	.	/	10	/	.	.
Cc1cc(=O)c(C(=O)O)c(C)n1-c1ccccc1	/	/	.	/	/	/	/	/
Cc1ccc(O)c(C(=O)c2cnn(C(=O)Cc3csc(C)n3)c2)c1	.	.	.	.	.	.	37.4	-42.9
CC1CCC(NC(=O)c2cccc(S(=O)(=O)N3CCOCC3)c2)CC1 (configuration not stated)	/	/	.	/	/	/	/	/
O=C(O)C1NCCc2ccccc21 (configuration not stated)	.	.	.	.	.	.	.	.
CN(C)c1nc(N)c([N+](=O)[O-])c(NCCO)n1	.	.	.	.	.	.	/	/
Cc1c(C(=O)C(=O)NCc2cccs2)c2ccccc2n1C	.	.	.	.	.	.	/	/
CCN1CCN(c2ccc(S(=O)(=O)N3CCCCC3)cc2NC(=O)/C=C/c2cccc(OC)c2OC)CC1	.	/	.	/	.	/	41	-31
